Tests used:
[1] = test system: Human immunodeficiency virus 1; assay: Antiviral activity against HIV1 expressed in 293T cells assessed as protection against viral M33 envelope infection in human U87 cells coexpressing CD4, CCR5 receptors after 72 hrs by luciferase reporter gene pseudoviral assay; format: functional, organism-based; conditions: Human immunodeficiency virus 1, HEK-293T
How it was run: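 Pseudovirions carry an R5-using envelope cloned from a primary virus isolate. Anti-HIV-1 activity was taken as the 50% inhibitory dose against these pseudovirions.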

[2] = Inhibition of HIV1 3B recombinant gp120/sCD4 binding interaction by ELISA
How it was run: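 Competitive ELISA of soluble CD4 binding to gp120 from HIV IIIB. Bound CD4 was detected with an anti-CD4 monoclonal antibody, then a peroxidase-labelled anti-mouse antibody. The read-out was the 50% inhibitory dose.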

[3] = Cytotoxicity against human U87 cells coexpressing CD4, CxCR4 receptors after 72 hrs; format: cell-based, U-87MG ATCC; conditions: U87 cells coexpressing CD4 and CXCR4 receptors
[4] = test system: Human immunodeficiency virus; assay: Antiviral activity against HIV isolate 584.000 017 by replication assay; format: functional, organism-based; conditions: Human immunodeficiency virus 1, isolate 584.000 017
[5] = test system: Human immunodeficiency virus; assay: Antiviral activity against HIV isolate 584.000 030 by replication assay; format: functional, organism-based; conditions: Human immunodeficiency virus 1, isolate 584.000 030
[6] = test system: Human immunodeficiency virus; assay: Antiviral activity against HIV isolate 584.000 031 by replication assay; format: functional, organism-based; conditions: Human immunodeficiency virus 1, isolate 584.000 031
[7] = test system: Human immunodeficiency virus; assay: Antiviral activity against HIV isolate 584.000 054 by replication assay; format: functional, organism-based; conditions: Human immunodeficiency virus 1, isolate 584.000 054
[8] = test system: Human immunodeficiency virus; assay: Antiviral activity against HIV isolate 584.000 060 by replication assay; format: functional, organism-based; conditions: Human immunodeficiency virus 1, isolate 584.000 060
[9] = test system: Human immunodeficiency virus; assay: Antiviral activity against HIV isolate 584.000 063 by replication assay; format: functional, organism-based; conditions: Human immunodeficiency virus 1, isolate 584.000 063
[10] = test system: Human immunodeficiency virus; assay: Antiviral activity against HIV isolate 584.000 066 by replication assay; format: functional, organism-based; conditions: Human immunodeficiency virus 1, isolate 584.000 066
[11] = test system: Human immunodeficiency virus; assay: Antiviral activity against HIV isolate 584.000.098 by replication assay; format: functional, organism-based; conditions: Human immunodeficiency virus 1, isolate 584.000.098
[12] = test system: Human immunodeficiency virus; assay: Antiviral activity against HIV isolate 584.000 220 by replication assay; format: functional, organism-based; conditions: Human immunodeficiency virus 1, isolate 584.000 220
[13] = test system: Human immunodeficiency virus; assay: Antiviral activity against HIV isolate 584.000 227 by replication assay; format: functional, organism-based; conditions: Human immunodeficiency virus 1, isolate 584.000 227
[14] = test system: Human immunodeficiency virus; assay: Antiviral activity against HIV isolate 589.000 033 by replication assay; format: functional, organism-based; conditions: Human immunodeficiency virus 1, isolate 589.000 033
[15] = test system: Human immunodeficiency virus; assay: Antiviral activity against HIV isolate 584.000 058 by replication assay; format: functional, organism-based; conditions: Human immunodeficiency virus 1, isolate 584.000 058

IC50 [1]	IC50 [2]	SMILES	CC50 at 72 h [3]	further results
8 nM	930 nM	COc1ccnc2[nH]cc(C(=O)C(=O)N3CCN(C(=O)c4ccccc4)C[C@H]3C)c12	> 40 µM	IC50 [4]: > 10 µM; IC50 [5]: 29 nM; IC50 [6]: 8.02 µM; IC50 [7]: 5.53 µM; IC50 [8]: 24 nM; IC50 [9]: 46 nM; IC50 [10]: 190 nM; IC50 [11]: 394 nM; IC50 [12]: 5 nM; IC50 [13]: 423 nM; IC50 [14]: 27 nM; IC50 [15]: 38 nM
< 5 nM	230 nM	COc1cc(-c2cc(C)no2)ccc1C(=O)C(=O)N1CCN(C(=O)c2ccccc2)C[C@H]1C	> 40 µM	IC50 [4]: > 10 µM; IC50 [5]: 13 nM; IC50 [6]: 8.97 µM; IC50 [7]: 3.51 µM; IC50 [8]: 17 nM; IC50 [9]: 25 nM; IC50 [10]: 273 nM; IC50 [11]: 301 nM; IC50 [12]: 3 nM; IC50 [13]: 1820 nM; IC50 [14]: 11 nM; IC50 [15]: 22 nM
2500 nM	–	C[C@@H]1CN(C(=O)c2ccccc2)CCN1C(=O)C(=O)c1ccc(-c2ccncc2)cc1	> 40 µM	–
1200 nM	> 7500 nM	C[C@@H]1CN(C(=O)c2ccccc2)CCN1C(=O)C(=O)c1ccc(-n2cccn2)cc1	> 40 µM	–
5400 nM	–	Cc1nc(-c2ccc(C(=O)C(=O)N3CCN(C(=O)c4ccccc4)C[C@H]3C)cc2)cs1	> 40 µM	–
1600 nM	–	CC(=O)c1ccc(-c2ccc(C(=O)C(=O)N3CCN(C(=O)c4ccccc4)C[C@H]3C)cc2)s1	> 40 µM	–
330 nM	> 10000 nM	Cc1cc(-c2ccc(C(=O)C(=O)N3CCN(C(=O)c4ccccc4)C[C@H]3C)cc2)on1	> 40 µM	–
2000 nM	–	C[C@@H]1CN(C(=O)c2ccccc2)CCN1C(=O)C(=O)c1ccc(-c2ncccc2F)cc1	> 40 µM	–
420 nM	–	C[C@@H]1CN(C(=O)c2ccccc2)CCN1C(=O)C(=O)c1ccc(-c2cscn2)cc1	> 40 µM	–
< 5 nM	560 nM	COc1cc(-c2ccn[nH]2)ccc1C(=O)C(=O)N1CCN(C(=O)c2ccccc2)C[C@H]1C	> 40 µM	–
56 nM	2500 nM	COc1cc(C(=O)C(=O)N2CCN(C(=O)c3ccccc3)C[C@H]2C)ccc1-c1cc[nH]n1	> 40 µM	–
7300 nM	> 10000 nM	Cc1cc(-c2ccc(C(=O)C(=O)N3CCN(C(=O)c4ccccc4)C[C@H]3C)c(O)c2)on1	> 40 µM	–
> 10000 nM	–	CNc1cc(-c2cc[nH]n2)ccc1C(=O)C(=O)N1CCN(C(=O)c2ccccc2)C[C@H]1C	> 40 µM	–
5400 nM	–	C[C@@H]1CN(C(=O)c2ccccc2)CCN1S(=O)(=O)c1ccc(-c2ccccn2)s1	> 40 µM	–
23000 nM	–	C[C@@H]1CN(C(=O)c2ccccc2)CCN1C(=O)C(=O)c1cccc(-c2ccccn2)c1	> 40 µM	–
7 nM	215 nM	COc1cnc(-n2ccnn2)c2[nH]cc(S(=O)(=O)N3CCN(C(=O)c4ccccc4)C[C@H]3C)c12	> 40 µM	–
160 nM	2400 nM	CC1CN(C(=O)c2ccccc2)CCN1C(=O)C(=O)c1ccc(-c2cc[nH]n2)cc1 (racemic)	> 40 µM	–
1800 nM	–	CC1CN(C(=O)c2ccccc2)CCN1C(=O)C(=O)c1ccc(-c2ccn(C)n2)cc1 (racemic)	> 40 µM	–
110 nM	–	CC1CN(C(=O)c2ccccc2)CCN1C(=O)C(=O)c1ccc(-c2cnn(C)c2)cc1 (racemic)	> 40 µM	–
870 nM	6200 nM	CC1CN(C(=O)c2ccccc2)CCN1C(=O)C(=O)c1ccc(-n2nccn2)cc1 (racemic)	> 40 µM	–
910 nM	–	CC(=O)c1cc(-c2ccc(C(=O)C(=O)N3CCN(C(=O)c4ccccc4)CC3C)cc2)cs1 (racemic)	> 40 µM	–
940 nM	> 10000 nM	CC1CN(C(=O)c2ccccc2)CCN1C(=O)C(=O)c1ccc(-n2cncn2)cc1 (racemic)	> 40 µM	–

The next lines start with the compound.

SMILES	IC50 [1]	IC50 [2]	CC50 at 72 h [3]	further results
COc1ncc(OC)c2c(C(=O)C(=O)N3CCN(C(=O)c4ccccc4)CC3)c[nH]c12	26 nM	2400 nM	> 40 µM	IC50 [4]: > 10 µM; IC50 [5]: 30 nM; IC50 [6]: 0.24 µM; IC50 [7]: 7.13 µM; IC50 [8]: 14 nM; IC50 [9]: 17 nM; IC50 [10]: 11 nM; IC50 [11]: 425 nM; IC50 [12]: 4 nM; IC50 [13]: 22 nM; IC50 [14]: 34 nM; IC50 [15]: 60 nM
C[C@@H]1CN(C(=O)c2ccccc2)CCN1C(=O)C(=O)c1ccc(-c2cc[nH]n2)nc1	1000 nM	> 10000 nM	> 40 µM	–
C[C@@H]1CN(C(=O)c2ccccc2)CCN1C(=O)C(=O)c1ccc(-c2cc[nH]n2)cc1F	46 nM	1100 nM	> 40 µM	–
C[C@@H]1CN(C(=O)c2ccccc2)CCN1C(=O)C(=O)c1ccc(-c2nccs2)cc1	630 nM	> 10000 nM	> 40 µM	–
C[C@@H]1CN(C(=O)c2ccccc2)CCN1C(=O)C(=O)c1ccc(N2CCCC2)cc1	6700 nM	> 10000 nM	> 40 µM	–
C[C@@H]1CN(C(=O)c2ccccc2)CCN1C(=O)C(=O)c1ccc(-c2ccccn2)s1	13000 nM	–	> 40 µM	–
Cc1cc(-c2ccc(C(=O)C(=O)N3CCN(C(=O)c4ccccc4)C[C@H]3C)cc2F)on1	130 nM	> 10000 nM	> 40 µM	–
C[C@@H]1CN(C(=O)c2ccccc2)CCN1C(=O)C(=O)c1ccc(-c2cnco2)c(Cl)c1	< 5 nM	236 nM	> 40 µM	–
C[C@@H]1CN(C(=O)c2ccccc2)CCN1C(=O)C(=O)c1ccc(-c2cc[nH]n2)cc1O	2200 nM	> 10000 nM	> 40 µM	–
C[C@@H]1CN(C(=O)c2ccccc2)CCN1C(=O)C(=O)c1ccc(-c2cc[nH]n2)cc1N	78 nM	5900 nM	> 40 µM	–
C[C@@H]1CN(C(=O)c2ccccc2)CCN1C(=O)C(=O)c1ccc(-c2cnco2)cc1	250 nM	–	> 40 µM	–
C[C@@H]1CN(C(=O)c2ccccc2)CCN1S(=O)(=O)c1ccc(-c2cnco2)s1	1200 nM	–	> 40 µM	–
COc1cc(C(=O)C(=O)N2CCN(C(=O)c3ccccc3)C[C@H]2C)ccc1-c1cc(C)no1	830 nM	> 10000 nM	> 40 µM	–
C[C@@H]1CN(C(=O)c2ccccc2)CCN1C(=O)C(=O)c1ccc(-c2ccn[nH]2)cc1Cl	250 nM	4600 nM	> 40 µM	–
C[C@@H]1CN(C(=O)c2ccccc2)CCN1C(=O)C(=O)c1ccc(-c2ccsc2)cc1	540 nM	–	> 40 µM	–
COc1cc(C(=O)C(=O)N2CCN(C(=O)c3ccccc3)C[C@H]2C)ccc1-c1cnco1	50 nM	780 nM	> 40 µM	–
C[C@@H]1CN(C(=O)c2ccccc2)CCN1C(=O)C(=O)c1ccc(-c2cncs2)cc1	320 nM	–	> 40 µM	–
Cc1ccc(-c2ccc(C(=O)C(=O)N3CCN(C(=O)c4ccccc4)C[C@H]3C)cc2)o1	2800 nM	> 10000 nM	> 40 µM	–
C[C@@H]1CN(C(=O)c2ccccc2)CCN1C(=O)C(=O)c1ccc(N2CCOC2=O)cc1	12000 nM	> 10000 nM	> 40 µM	–
Cc1cc(-c2cc[nH]n2)ccc1C(=O)C(=O)N1CCN(C(=O)c2ccccc2)C[C@H]1C	1100 nM	> 10000 nM	> 40 µM	–
C[C@@H]1CN(C(=O)c2ccccc2)CCN1C(=O)C(=O)c1ccc(-c2cccs2)cc1	440 nM	–	> 40 µM	–
Cc1cc(C(=O)C(=O)N2CCN(C(=O)c3ccccc3)C[C@H]2C)ccc1-c1cc[nH]n1	35 nM	680 nM	> 40 µM	–
CC1CN(C(=O)c2ccccc2)CCN1C(=O)C(=O)c1ccc(-c2cc(N)ncn2)cc1 (racemic)	1400 nM	–	> 40 µM	–

Reference: ChEMBL document CHEMBL1158460, “Heterobiaryl human immunodeficiency virus entry inhibitors” (J Med Chem, 2009)
